# Assay outcomes deposited in PubChem BioAssay by several laboratories.
# An excerpt weighted towards active compounds, which were near 2.9% of everything screened.
# Apaf-1 inh: inhibitors of human Apaf-1 apoptosome, primary screen, biochemical, DEVD-Rh110 fluorescence, uHTS; Apoptotic protease-activating factor 1 (Homo sapiens), O14727; reconstituted apoptosome caspase-3 activity; inhibition, % at 20 µM; 0.71% of 330,000 active; active means inhibition of at least 40% at 20 µM
#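 detection = Rh110 fluorescence intensity | test system = biochemical Apaf-1 apoptosome reconstitution | also added = cytochrome c and DEVD-Rh110 substrate | schedule = 30 min plus 50 min, RT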
# UBC13 inh: UBC13 polyubiquitin chain formation inhibitors, primary screen, biochemical, TR-FRET, uHTS | Ubiquitin-conjugating enzyme E2 N (Homo sapiens), P61088 | inhibition, % at 20 µM | 0.47% of 330,000 active | AID 485273, 2010; in the data active means inhibition above about 45%, passing the limit was not always enough
# MEKK2 WT-MEK5: modulators of MEK5 binding to wildtype MEKK2, primary screen, biochemical, multiplex bead flow cytometry, Alexa488-MEK5; binding response (% of control), % at 10 µM; 1.1% of 290,000 active; Mitogen-activated protein kinase kinase kinase 2 (Homo sapiens), Q9Y2U5; Alexa488-MEK5 binding to MEKK2 WT; actives lie on both sides; in the data active means binding response below about 67% or above about 130%
# MEKK2 mut-MEK5: MEK5 binding signal on mutant MEKK2 PB1, primary screen, biochemical, multiplex bead flow cytometry, Alexa488-MEK5. Alexa488-MEK5 binding to MEKK2 mutant. percent response, % at 10 µM. 0.35% of 290,000 active. AID 1530, 2009; in the data active means percent response above about 24%, passing the limit was not always enough
# MEKK3 PB1 HTS: modulators of MEKK3-MEK5 PB1 binding, primary screen, biochemical, wildtype MEKK3, multiplex bead flow cytometry, Alexa488-MEK5; Mitogen-activated protein kinase kinase kinase 3 (Homo sapiens), Q99759; bead-based flow cytometry, Alexa488-MEK5 binding to MEKK3; actives lie on both sides; 0 = blocked by unlabeled MEK5, 100 = vehicle; binding response (% of control), % at 10 µM; 1.4% of 290,000 active;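 active means binding response more than 3 SD above or below the average of its plate-row segment, actives on both sides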;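 further: Alexa488 bead fluorescence after subtracting the streptavidin-only scavenger bead signal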
# Target sequence (Q99759 whole entry, looked up): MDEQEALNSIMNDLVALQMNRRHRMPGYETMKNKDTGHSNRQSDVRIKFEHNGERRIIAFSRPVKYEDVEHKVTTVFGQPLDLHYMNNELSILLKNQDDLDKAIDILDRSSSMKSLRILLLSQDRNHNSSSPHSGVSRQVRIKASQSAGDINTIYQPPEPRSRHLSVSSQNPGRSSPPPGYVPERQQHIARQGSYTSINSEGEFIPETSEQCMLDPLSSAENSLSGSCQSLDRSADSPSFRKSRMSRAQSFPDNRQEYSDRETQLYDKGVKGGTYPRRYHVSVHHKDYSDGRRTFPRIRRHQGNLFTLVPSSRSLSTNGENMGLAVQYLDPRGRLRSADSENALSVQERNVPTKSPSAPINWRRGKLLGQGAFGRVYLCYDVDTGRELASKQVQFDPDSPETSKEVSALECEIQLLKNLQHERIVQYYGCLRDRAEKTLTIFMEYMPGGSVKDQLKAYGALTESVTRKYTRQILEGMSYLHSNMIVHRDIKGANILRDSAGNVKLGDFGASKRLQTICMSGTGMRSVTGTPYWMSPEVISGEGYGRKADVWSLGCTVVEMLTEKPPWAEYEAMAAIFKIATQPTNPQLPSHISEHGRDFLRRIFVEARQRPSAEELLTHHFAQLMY
# Apaf-1 inh conf2: Apaf-1 inhibitors, single-dose retest, confirmation, biochemical, fluorescence, DEVD-Rh110, 20 µM; shares compounds with Apaf-1 inh; reconstituted apoptosome, caspase-3 DEVD-Rh110 fluorescence; inhibition, % at 20 µM; 25% of 1,800 active;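 active means mean inhibition of at least 40% at 20 µM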
# Rh110 quench: Rh110 fluorescence interference by putative Apaf-1 inhibitors, confirmation, artefact control for Apaf-1 inhibitor project, biochemical, 20 µM | shares compounds with Apaf-1 inh | quenched caspase reaction | activation (fluorescence interference), % at 20 µM | 1,800 tested, under 10 active | AID 504615, 2011;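 active means signal rise of 40% or more at 20 µM, treated as a fluorescence artifact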
# Fluor interf inh: fluorescence interference of Apaf-1 inhibitor hits, dose response, artefact control for Apaf-1 inhibitor project. AID 588538, 2011. fluorescence interference counterscreen, Apaf-1 assay format. shares compounds with Apaf-1 inh. 460 tested, under 10 active. IC50, µM; call rule not given here
# A number is an active result; . = inactive; ? = inconclusive; / = not tested or not shown.
SMILES,Apaf-1 inh,UBC13 inh,MEKK2 WT-MEK5,MEKK2 mut-MEK5,MEKK3 PB1 HTS,Apaf-1 inh conf2,Rh110 quench,others
CC(C)(C)OC(=O)N1CCC(CNC(=O)c2ccc(F)cc2)CC1,.,.,.,.,.,/,/,
Cc1nn(-c2ccccc2)c(N2CCCC2)c1/C=C1\N=C(c2ccc(OC(C)C)cc2)OC1=O,52,.,.,.,.,.,.,
Cc1ccc(SC2=C(Sc3ccc(C)cc3)C(=O)c3ccccc3C2=O)cc1,64.3,.,.,.,.,.,.,
COC(=O)c1nn(-c2ccc(OC)cc2)c(=O)cc1NN,42.2,.,.,.,.,.,.,
Cc1csc(=O)n1CCC(=O)N(C)Cc1c(F)cccc1Cl,.,.,/,/,/,/,/,
O=C(CC1Nc2cccc3cccc(c23)NC1=O)Nc1ccccc1 (centres undefined),96,.,.,.,.,.,.,
CCOC(=O)N1CCC(=NNC(=O)Cn2ccc(C(F)(F)F)n2)CC1,.,.,.,.,.,/,/,
O=C(NCc1ccccc1)C(c1ccccn1)N(C(=O)c1csnn1)c1ccccc1F (centres undefined),.,.,.,.,.,/,/,
Cc1ccc(-n2c(-c3cccs3)nc3nc4ccccc4nc32)cc1,.,.,.,.,.,/,/,
CC(N=Cc1cccc(O)c1O)c1ccccc1 (centres undefined),71,.,.,.,.,.,.,
Cc1ccc2c(c1)c1c3n2CCN=C3CCC1,.,.,.,.,.,/,/,
O=C1CNC(=S)N1CCCc1ccccc1,.,.,.,.,.,/,/,
COc1ccc(-n2nc3ccc(N)cc3n2)cc1Cl,95,.,.,.,.,55,.,Fluor interf inh=.
COc1ccc(/C(N)=N/OC(=O)Cc2cccs2)cc1,.,.,.,.,.,/,/,
COCc1c(C(=O)NCc2ccccc2CN2CCCC2)oc2ccccc12,.,.,/,/,/,/,/,
COCCNC(=S)NN=C1CCC(c2ccccc2)CC1 (centres undefined),.,.,.,.,.,/,/,
CCN(CC)C(=O)C1CCCN(C(=O)Nc2ccc3nsnc3c2)C1 (centres undefined),70.9,.,.,.,.,.,.,
O=C1CCCN1c1ccc(S(=O)(=O)NCc2ccc(F)cc2)cc1,.,.,.,.,.,/,/,
COc1ccc(C(=O)c2ccccc2)c(OCC(=O)NC2CC2)c1,.,.,.,.,.,/,/,
Cc1ccc(C(=O)NC(=S)Nc2cccc3nsnc23)cc1,58.9,.,?,.,.,.,.,
O=C1Cc2cc([N+](=O)[O-])ccc2N1c1c(Cl)cccc1Cl,43.2,.,.,.,.,.,.,
N/C(=N\OC(=O)c1ccc(Cl)cc1Cl)c1cccnc1,76.2,.,.,.,.,.,.,
CCC(=O)NC1=C(Cl)C(=O)C(NC(=O)CC)=C(Cl)C1=O,70.7,.,.,.,.,.,.,
Cc1cc(C)c(S(=O)(=O)Nc2ccc3c4c(cccc24)CC3)c(C)c1,43.0,.,.,.,.,.,.,
COc1ccc(CN2CCNC(=O)C2CC(=O)NCCN2CCCCC2=O)c(F)c1 (centres undefined),.,.,.,.,.,/,/,
SMILES,Apaf-1 inh,UBC13 inh,MEKK2 WT-MEK5,MEKK2 mut-MEK5,MEKK3 PB1 HTS,Apaf-1 inh conf2,Rh110 quench,others
Cc1c(C(=O)N2CCC[C@H]2CO)oc2c(F)cccc12,.,.,.,.,.,/,/,
O=C1N=C(N2C=CC(=C3C=CNC=C3)C=C2)/C(=C/N=NC(=O)c2ccccc2)S1,.,.,.,.,.,/,/,
Cc1sc2nc(C3CC3)nc(SCC(=O)NCc3ccco3)c2c1C,.,.,.,.,.,/,/,
Cc1ccc(/C=C/C(=O)NCCc2cccc(Cl)c2)o1,.,.,.,.,.,/,/,
O=C(Nc1ccc(NC(=S)NC(=O)C(c2ccccc2)c2ccccc2)cc1)c1ccccc1,.,.,.,.,.,/,/,
Cc1[nH]c2ccccc2c1/C=N/NC(=O)CCC(=O)NCc1ccccc1,.,.,.,.,.,/,/,
Cc1ccc(OCC(O)CN2C(=O)NC(C)(C)C2=O)cc1C (centres undefined),.,.,.,.,.,/,/,
CC1CCC2(CC1)NC(=O)N(CC(=O)Nc1cccc(C#N)c1)C2=O (centres undefined),.,.,/,/,/,/,/,
O=C(Nc1ncn[nH]1)c1cccc(S(=O)(=O)N2CCOCC2)c1,.,.,.,.,.,/,/,
COc1cc(OC)c2c(-c3ccccc3)cc(=O)oc2c1C(CCN1CCOCC1)c1ccc(N(C)C)cc1 (centres undefined),51.5,/,/,/,/,.,.,
COc1ccc(CC2(CO)COc3ccccc3C2=O)cc1 (centres undefined),.,.,/,/,/,/,/,
CN(CC(=O)Nc1ccccc1Cl)C(=O)COC(=O)c1cnccn1,.,.,.,.,.,/,/,
CCOc1ccc(C(=O)CC(NCc2cccs2)C(=O)O)cc1 (centres undefined),/,/,.,.,.,/,/,
C#CCOCCOCCOCCNc1nc(N2CCN(C(=O)Cn3cc(CCCCN)nn3)CC2)nc(N2CCN(C(=O)[C@H](CCCCN)n3cc(CCCC)nn3)CC2)n1,41.4,.,/,/,/,.,.,
Cc1ccc(-n2nc3ccc(N)cc3n2)cc1C,80,.,.,.,.,.,.,
NC(=O)CC1Nc2cccc3cccc(c23)NC1=O (centres undefined),98,.,.,.,.,.,.,
O=[N+]([O-])c1cccc(C=Nc2cccc3ccccc23)c1O,93,.,.,.,.,44,.,Fluor interf inh=.
O=C(C[C@H]1C[C@H](C(=O)N2CCCCC2)[C@@]2(CCc3ccccc3)c3[nH]c4ccc(Cl)cc4c3CCN2C1=O)NCCCn1ccnc1,61,/,/,/,/,.,.,
O=C(N/N=C/c1ccc(-c2ccccc2[N+](=O)[O-])o1)c1cccnc1,78.8,.,.,.,.,42.8,.,Fluor interf inh=.
CC1=NN(c2ccc(N)cc2)C(=O)C1,53,.,.,.,.,.,.,
CCOc1ccccc1NC(=O)Cn1c(C)cc(COC)c(C#N)c1=O,.,.,.,.,.,/,/,
